Source: PubChem
Most compounds without a hit are left out; they make up all but 1.2% or so of the library.
TPT1 inh: C. albicans TPT1 enzyme inhibition. inhibition, % at 5 µM. 300,000 compounds, 0.81% hits. recombinant caTPT1, FP RNA substrate dephosphorylation;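 active means inhibition above the mean of all tested compounds plus 3 SD, set per screening campaign, cut at about 24% in these data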;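 further: plate controls were DMSO alone for no effect and ferristatin control at 100 nM for full effect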
procasp7 counter: counter-screen: procaspase-7 (human) activation | 330,000 compounds, 0.093% hits | P55210 | AID 463210 | activation, % at 8.5 µM | recombinant procaspase-7, Ac-DEVD-pNA absorbance 405 nm; D23A/D198A/D206A triple mutant, cannot self-cleave; scale: DMSO 0, 5 µM enzyme 100;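 active means percent activation above the screen-wide mean plus 3 SD, cut at about 25% in these data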
Target sequence (P55210 whole entry D23A/D198A/D206A): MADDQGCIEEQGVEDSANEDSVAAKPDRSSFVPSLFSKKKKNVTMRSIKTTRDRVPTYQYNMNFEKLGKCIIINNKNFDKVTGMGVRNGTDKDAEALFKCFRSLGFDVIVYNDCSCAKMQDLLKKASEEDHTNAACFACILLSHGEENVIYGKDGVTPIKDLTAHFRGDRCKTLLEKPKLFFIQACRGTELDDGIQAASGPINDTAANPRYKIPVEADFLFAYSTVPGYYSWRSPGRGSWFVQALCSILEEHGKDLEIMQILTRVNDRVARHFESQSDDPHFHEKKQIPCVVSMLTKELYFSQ
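Detection: p-Nitroaniline absorbance at 405 nm, read at 0 and 120 min; system: Uncleavable procaspase-7 mutant enzyme; evaluation: % activation from two-timepoint absorbance difference, scaled to controls; times: 1 h enzyme–compound preincubation and 2 h substrate reaction, both 25 °C; buffer or medium: Zinc-free HEPES pH 7.4 with 300 mM NaCl, 0.01% Triton X-100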
proCasp3 act: procaspase-3 (human) activation | recombinant procaspase-3 D3A, Ac-DEVD-pNA absorbance 405 nm | activation, % at 8.5 µM | 330,000 compounds, 0.11% hits | AID 463141;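 active means activation above the mean of all tested compounds plus 3 SD, cut at about 21% in these data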;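 further: 0% = DMSO alone and 100% = DMSO wells spiked with extra 5 µM PC-3 D3A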
Target sequence (P42574 whole entry D9A/D28A/D175A): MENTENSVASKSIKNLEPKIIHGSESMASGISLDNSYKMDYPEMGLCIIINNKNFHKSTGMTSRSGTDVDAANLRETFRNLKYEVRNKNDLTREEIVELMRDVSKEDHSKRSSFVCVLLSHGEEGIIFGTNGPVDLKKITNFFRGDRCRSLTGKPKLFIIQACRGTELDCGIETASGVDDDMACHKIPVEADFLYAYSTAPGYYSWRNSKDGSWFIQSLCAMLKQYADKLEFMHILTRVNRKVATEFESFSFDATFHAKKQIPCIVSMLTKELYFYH
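Test system: Procaspase-3 D3A mutant; medium: Zinc-free HEPES/NaCl buffer with 0.01% Triton X-100 at pH 7.4; reagent: DEVD-pNA substrate; doses: one concentration, 8.5 µM nominal, 0.8% DMSO; times: 1 h preincubation plus 2 h reaction at 25 °C; signal: Epi-absorbance at 405 nm of released p-nitroaniline, 0 and 120 min; replicates: singlicate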
IDE inh: inhibitors of human insulin-degrading enzyme in cells; 320,000 compounds, 0.41% hits; P14735; HEK cells, FAbetaB cleavage, fluorescence polarization; AID 434962; inhibition, % at 5.59 µM;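 active means percent inhibition above the average of all tested compounds plus 3 SD, set per screening campaign, cut at about 16% in these data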;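 further: IDE supplied by intact live HEK cells; FP after avidin binding of uncleaved biotin substrate so inhibition keeps polarization high; 0% = DMSO wells and 100% = 60 µM reference IDE inhibitor Ii1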
IDE act: IDE (human) activation, cell-based. P14735. HEK cells, FAbeta-B cleavage, fluorescence polarization; 0% vehicle, 100% cell-free pure enzyme wells. activation, % at 5.96 µM. 340,000 compounds, 0.073% hits. AID 493087;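 active means activation above the mean of all tested compounds plus 3 SD, set per screening campaign, cut at about 17% in these data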
PC3 D3A act: counter-screen: procaspase-3 (human) activation; recombinant PC-3 D3A, Ac-DEVD-pNA absorbance 405 nm; aspartates 9, 28, 175 changed to alanine; 100% = enzyme control; activation, % at 8.5 µM; shares compounds with procasp7 counter; 290 tested, under 10 active;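 active means mean percent activation across triplicates above a set limit taken from the earlier primary procaspase-3 screen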;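 further: 0% = DMSO wells and 100% = DMSO wells with 5 µM added PC-3 D3A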
PC7 dual conf: confirmation of dual procaspase activators: human procaspase-7 activation; shares compounds with procasp7 counter; recombinant procaspase-7, Ac-DEVD-pNA absorbance 405 nm; D23A/D198A/D206A mutant that cannot self-cleave; activation, % at 8.5 µM; 290 tested, under 10 active; AID 493115;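 active means mean activation above a set limit carried over from the earlier primary screen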;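 further: 0% = DMSO only and 100% = DMSO with added 5 µM PC-7 enzyme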
The depositor's hits bear a star; nt = no result shown.

SMILES	TPT1 inh	procasp7 counter	proCasp3 act	IDE inh	IDE act	PC3 D3A act	PC7 dual conf
COc1ccc(Nc2oc(-c3cccs3)nc2C#N)cc1	2	53*	16	1	1	-30	-30
O=C(NCCNC(=O)c1ccco1)c1ccc(F)cc1	-3	2	7	0	-4	nt	nt
O=c1c(-c2nc3ccccc3s2)cccn1Cc1ccc(Cl)cc1	-1	90*	123*	5	5	-29	-36
O=C(O)c1ccc(/C=N/Nc2nc3ccccc3[nH]2)cc1	0	6	-3	-1	-3	nt	nt
Cc1cccc(/C=N/NC(=O)c2ccc(NC(=O)c3ccccc3C)cc2)n1	3	34*	4	5	2	0	0
O=C(c1ccc(Cl)c([N+](=O)[O-])c1)N1CCN(Cc2ccc3c(c2)OCO3)CC1	-1	17	-7	-1	6	nt	nt
Cc1ccc2nc(-c3ccc(NS(=O)(=O)c4ccccc4)cc3)sc2c1	0	52*	23*	-1	4	4	3
COc1ccc(CC(=O)Nc2nn(C)c3nc4c(C)cccc4cc23)cc1	-1	40*	23*	6	nt	-30	-35
Cc1c(OCC(=O)N2CCC[C@@H]2C(=O)O)ccc2c3c(c(=O)oc12)CCC3	0	0	2	9	1	nt	nt
CC1=CC(=C2C(=O)c3ccccc3C2=O)C=C(C)O1	0	6	-18	5	4	nt	nt
O=C(Nc1nccs1)c1ccc(N2C(=O)[C@@H]3[C@H](C2=O)[C@H]2C=C[C@@H]3C2)cc1	0	15	5	1	3	nt	nt
CCOc1ccc(/C=N/OCC(=O)NCc2ccc3c(c2)OCO3)cc1OC	6	5	-1	-6	2	nt	nt
Cc1c(N(C)S(=O)(=O)c2ccc(Cl)c(C(=O)N3CCC(C(N)=O)CC3)c2)c(=O)n(-c2ccccc2)n1C	0	8	6	1	7	nt	nt
O=C(O)CCN1CCc2ccccc2C1c1ccncc1 (stereo not drawn)	-1	-2	-1	1	7	nt	nt
CC(=O)Nc1ccc(C2=NN(c3ccccc3)C(c3cccs3)C2)cc1 (stereo not drawn)	0	126*	157*	1	9	-31	-35
CCOC(=O)c1c(NC(=O)COC(=O)c2ccccc2NC)sc(C(=O)N(C)C)c1C	-1	29*	7	3	3	-28	-32
COc1ccc(OC)c(/C=C/C(=O)N2CCN(S(=O)(=O)c3ccc(C)cc3C)CC2)c1	nt	32*	9	-2	5	1	-3
c1ccc(Oc2cnc3ccccc3n2)cc1	-4	-2	14	5	4	nt	nt
O=C(Nc1ccc(O)c(-c2nc3ccccc3s2)c1)C1=COCCO1	2	32*	-1	-1	0	2	1
COc1ccc(NC(C)=O)cc1NC(=O)c1ccc(C#N)cc1	-1	0	5	1	-3	nt	nt
N#Cc1c2c(c(Nc3ccccc3)n3c1nc1ccccc13)CCC2	0	61*	11	0	-5	4	1
O=c1[nH]c(-c2ccccc2)nc2sc(-c3ccccc3)cc12	-3	26*	29*	-1	0	-29	-35
COc1ccc(Nc2ncc(C(=O)N3CCN(c4ccc(F)cc4)CC3)c3ccccc23)cc1	3	27*	13	6	4	8	0
C=CC[C@H](CC(=O)N(CCO)Cc1ccccc1)C(=O)N[C@H](C)COC(=O)[C@@H](CC=C)Cc1ccc(F)cc1	nt	-2	1	3	6	nt	nt
COc1ccc(C2C3=C(CC(C)(C)CC3=O)Nc3c2c(=O)n(C)c(=O)n3C)cc1OC (stereo not drawn)	1	27*	6	0	-2	-28	-24
SMILES	TPT1 inh	procasp7 counter	proCasp3 act	IDE inh	IDE act	PC3 D3A act	PC7 dual conf
Nc1ccc(-n2c(N)c(C(=O)NCc3ccc4c(c3)OCO4)c3nc4ccccc4nc32)cc1	-2	44*	-5	8	7	-29	-31
CN(C(=O)COC(=O)c1ccc2ccccc2n1)c1ccccc1	nt	7	-3	4	-2	nt	nt
COc1cc(Cn2c(N)c(C#N)c3nc4ccccc4nc32)cc(OC)c1	4	85*	91*	1	5	-29	-35
OCC[C@@H]1C[C@H](O)[C@@H](O)[C@]2(OCCc3ccccc32)O1	2	-2	-1	4	3	nt	nt
Cn1c(SCC(=O)NC(C)(C)C)nnc1-c1cccc(NC(=O)c2ccccc2F)c1	-3	-7	-2	1	4	nt	nt
N#Cc1cc2cc3c(cc2nc1N1CCCCC1)OCCO3	0	38*	19	0	3	-28	-36
CCCCCCCN1C(Nc2ccccc2)=NC[C@@H]1C	-3	-16	0	3	5	nt	nt
CCOC(=O)c1ccc2nc(NC(=O)c3ccco3)sc2c1	6	30*	24*	-4	3	-29	-36
COc1ccc(-c2c(-c3ccc(C#N)cc3)oc(=O)c3cc(OC)c(OC)cc23)cc1	nt	26*	15	1	-3	-4	-6
CCCN1CCC(=O)N([C@H](CSc2ccc(OC)cc2)CC(C)C)CC1	-4	-3	3	8	6	nt	nt
Nc1ncc(Br)cc1S(=O)(=O)NCCC(=O)N1CCN(c2ccccc2)CC1	0	-2	1	-2	-3	nt	nt
O=C(O)CSc1ccc(NC(=O)Nc2ccccc2F)cc1	-1	-10	3	1	3	nt	nt
O=C(Nc1ccc2c(c1)OCCO2)c1coc2ccccc2c1=O	-2	36*	8	-3	-3	8	0
CC1CCCN(S(=O)(=O)c2ccc3[nH]c4c(c3c2)CCCC4)C1 (stereo not drawn)	5	-5	1	0	8	nt	nt
O=C(NCc1ccccc1Cl)c1cc(C(=O)C2CC2)c[nH]1	0	-6	2	1	3	nt	nt
Nc1c(S(=O)(=O)c2cccs2)c2nc3ccccc3nc2n1Cc1ccccc1	1	55*	44*	6	6	-29	-36
COc1cc(CN2CCNC(=O)C2CC(=O)N(Cc2nccn2C)C(C)C)cc(OC)c1 (stereo not drawn)	-2	13	3	2	6	nt	nt
CC(=O)Nc1ccc(O)c(-c2nc3ccccc3s2)c1	-1	36*	8	9	-2	0	-1
COc1cc(-n2c(N)c(C(=O)NCc3ccco3)c3nc4ccccc4nc32)cc(OC)c1OC	9	43*	2	6	3	-28	-36
